Source: PMC2606940 (The Journal of General Physiology, 2009)
Positions count from the first letter of the chain named. Read-outs that look alike come from different tables or passages of the source.

Key:
[1] = biological target: T1, CLC-0 E166F mutant (Torpedo marmorata, UniProt P21564, C212S/E166F); type: cell-based; conditions: read-out: Apparent affinity (K1/2)
T1 sequence (P21564 1-805 E166F/C212S): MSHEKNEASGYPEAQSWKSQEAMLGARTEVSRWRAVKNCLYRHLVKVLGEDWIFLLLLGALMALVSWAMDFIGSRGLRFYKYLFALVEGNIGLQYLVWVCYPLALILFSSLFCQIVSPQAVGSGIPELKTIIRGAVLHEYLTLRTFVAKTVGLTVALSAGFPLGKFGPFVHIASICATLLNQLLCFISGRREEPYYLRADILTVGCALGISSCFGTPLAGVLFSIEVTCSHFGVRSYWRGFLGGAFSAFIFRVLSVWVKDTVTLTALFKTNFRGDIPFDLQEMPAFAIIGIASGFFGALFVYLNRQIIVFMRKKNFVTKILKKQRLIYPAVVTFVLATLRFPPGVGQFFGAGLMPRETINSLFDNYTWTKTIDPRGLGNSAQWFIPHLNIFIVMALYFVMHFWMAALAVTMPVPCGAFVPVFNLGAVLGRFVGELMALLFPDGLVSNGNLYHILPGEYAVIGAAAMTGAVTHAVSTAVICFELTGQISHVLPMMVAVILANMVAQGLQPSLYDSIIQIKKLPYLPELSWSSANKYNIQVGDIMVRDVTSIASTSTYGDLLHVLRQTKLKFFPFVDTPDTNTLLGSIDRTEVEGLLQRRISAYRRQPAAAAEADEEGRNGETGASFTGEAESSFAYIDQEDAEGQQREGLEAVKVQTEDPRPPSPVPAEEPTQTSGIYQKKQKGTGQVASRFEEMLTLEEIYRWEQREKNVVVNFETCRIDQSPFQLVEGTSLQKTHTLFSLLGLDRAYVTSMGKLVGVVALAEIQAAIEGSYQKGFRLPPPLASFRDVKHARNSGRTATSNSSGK
Summary of the method: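 CLC-0 mutants (C212S background) were lipofectamine-transfected into HEK293 cells and recorded 1–3 d later from inside-out patches. Pipette and bath contained 130 mM NaCl, 5 MgCl2, 10 HEPES and 1 EGTA (pH 7.4). Test compound was perfused onto the cytoplasmic side. A +80 mV prepulse preceded steps to steady state. The last-10-ms current was normalized to bracketing blocker-free controls and fitted to a Langmuir function for K1/2.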

[2] = biological target: T2, CLC-0 E166Y mutant (Torpedo marmorata, UniProt P21564, C212S/E166Y); type: cell-based; conditions: read-out: Apparent affinity (K1/2)
T2 sequence (P21564 1-805 E166Y/C212S): T1 sequence (P21564 1-805 E166F/C212S) with F166Y
Summary of the method: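 CLC-0 mutants in the C212S background were transfected into HEK293 cells with lipofectamine and recorded 1–3 d later as excised inside-out patches. Both sides held 130 mM NaCl, 5 mM MgCl2, 10 mM HEPES and 1 mM EGTA, pH 7.4. CPA was perfused continuously onto the cytoplasmic face. Steady-state current over the last 10 ms was normalized to bracketing blocker-free controls and fitted to a Langmuir function for K1/2. Values are mean ± SEM of ~4–6 patches.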

Row | SMILES | IC50 ([1]; −40 mV) | IC50 ([1]; −60 mV) | IC50 ([1]; −80 mV) | IC50 ([1]; −100 mV) | IC50 ([1]; −120 mV) | IC50 ([1]; −140 mV) | IC50 ([1]; −160 mV) | IC50 ([2]; −40 mV) | IC50 ([2]; −60 mV) | IC50 ([2]; −80 mV) | IC50 ([2]; −100 mV) | IC50 ([2]; −120 mV) | IC50 ([2]; −140 mV) | IC50 ([2]; −160 mV)
1 | O=C(O)COc1ccc(Cl)cc1 [CPA, p-chlorophenoxy acetate] | 5120 ± 1720 µM | 2060 ± 300 µM | 730 ± 90 µM | 350 ± 30 µM | 170 ± 20 µM | 93 ± 12 µM | 47 ± 7 µM | 6180 ± 670 µM | 2790 ± 150 µM | 1370 ± 50 µM | 700 ± 10 µM | 380 ± 10 µM | 220 ± 10 µM | 130 ± 10 µM
2 | CCCCCCCC(=O)O [octanoate] | 3090 ± 560 µM | 1630 ± 160 µM | 803 ± 50 µM | 455 ± 15 µM | 254 ± 7 µM | 150 ± 4 µM | 91 ± 1 µM |  |  | 16700 ± 650 µM | 11200 ± 540 µM | 7430 ± 410 µM | 4990 ± 310 µM | 3360 ± 180 µM
